Data set [1] deals with Mus musculus. Kind of data set: Anticonvulsant activity in ip dosed CF1 albino mouse assessed as minimum effective dose after 0.5 hrs by scPTZ test. Type of data set: functional. In outline: (§1)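 Mice dosed i.p. at 30, 100 and 300 mg/kg in 1% Tween 80 or 0.5% methylcellulose–water, then challenged 0.5 and 4 h later. PTZ in 0.9% NaCl was injected s.c. at the posterior midline. Mice were watched for 30 min. Protection meant no clonic spasm lasting at least 5 s. Value is the minimum dose active in half or more of the mice.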

For data set [2], the system named is Mus musculus. The data set can be described thus: Anticonvulsant activity in ip dosed CF1 albino mouse assessed as minimum effective dose after 0.5 hrs by MES screen test. Type of data set: functional. In outline: (§2)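 Mice given test compounds i.p. at 30, 100 and 300 mg/kg (one to four mice per dose), suspended in 1% Tween 80 or 0.5% methylcellulose–water. Maximal electroshock seizure test, read at 0.5 and 4 h after dosing. Value is the lowest dose protecting half or more of the mice.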

For data set [3], the species on record is Mus musculus. Kind of data set: Neurotoxicity in CF1 albino mouse after 0.5 hrs by rotarod test. Conditions: in vivo; call rule not given here. Type of data set: toxicity, organism-based.
For data set [4], the system named is Mus musculus. Kind of data set: Anticonvulsant activity in ip dosed CF1 albino mouse assessed as minimum effective dose after 4 hrs by MES screen test. It is filed as functional. In outline: as §2
The species named for data set [5] is Rattus norvegicus. The data set can be described thus: Hepatotoxicity in Sprague-Dawley rat assessed as presence of normal hepatic parenchyma with portal triad and central vein by histopathological study. Type of data set: toxicity, organism-based. Particulars: in vivo. An outline of the steps:
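Rats were dosed chronically and sacrificed under light ether anesthesia 24 h after the last dose. Livers were removed, washed in normal saline and embedded in paraffin. Sections 5–6 thick were cut, stained with haematoxylin and eosin, and examined microscopically.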

The test system of data set [6] is Mus musculus. Kind of data set: Anticonvulsant activity in ip dosed CF1 albino mouse assessed as minimum effective dose after 4 hrs by scPTZ test. Type of data set: functional. An outline of the steps: as §1
For data set [7], the system named is Rattus norvegicus. The data set can be described thus: Antidepressant activity in Wistar rat assessed as mean average immobility time during 5 mins of test period at 30 mg/kg, po after 30 mins by forced-swimming test. It is filed as functional.
The species entered for data set [8] is Mus musculus. Kind of data set: Neurotoxicity in CF1 albino mouse after 4 hrs by rotarod test. It is filed as toxicity, organism-based. Conditions: in vivo.
Data set [9] has as its system Rattus norvegicus. Kind of data set: Hepatotoxicity in Sprague-Dawley rat assessed as total protein level per 100 ml of blood at 30 mg/kg, po after 15 days. It is filed as toxicity, organism-based. Also on record: dose 30 mg/kg, route oral. Conditions: in vivo, 360 h. In outline:
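Rats given 30 mg/kg/day p.o. in methylcellulose for two weeks, then anesthetized with ether. Blood was collected from the liver. SGOT, SGPT, alkaline phosphatase, total protein and albumin were measured by reported methods.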

Consider `Cc1ccc2nc(NC(=S)NC(=O)c3ccc(Cl)cc3)sc2c1`, for which the Activity in [1] was 100 mg/kg; in data set [2] it was 30 mg/kg; in data set [3] it was “Not Active”; in [4] it was 100 mg/kg; in [5] it was “Non-toxic”; in data set [6] it was 100 mg/kg. The Activity in [7] is on record as 30 s; in [8], “Not Active”; in [9], 1.88 g.

`COc1ccc(C(=O)NC(=S)Nc2nc3ccc([N+](=O)[O-])cc3s2)cc1`: the Activity entry is reported as “Non-toxic” in data set [5] and 27.8 s in [7].

Consider `COc1ccc(C(=O)NC(=S)Nc2nc3ccc(F)cc3s2)cc1`, for which the Activity result in data set [5] is “Non-toxic”; in [7] it was 31.2 s.

As to `COc1ccc2nc(NC(=S)NC(=O)c3ccccc3Cl)sc2c1`, the Activity was 100 mg/kg in data set [1]; 30 mg/kg in data set [2]; “Not Active” in data set [3]; 100 mg/kg in [4]; “Non-toxic” in data set [5]; 100 mg/kg in data set [6]. For the same compound, the Activity was 42.6 s in data set [7], “Not Active” in data set [8] and 1.98 g in [9].

On to `O=C(NC(=S)Nc1nc2ccc(Br)cc2s1)c1ccccc1Cl`, for which the Activity in [1] was 300 mg/kg; in data set [2] it was 300 mg/kg; in data set [4], 300 mg/kg; in data set [5] it was “Non-toxic”; in data set [6], 300 mg/kg; in [7] it was 22.6 s.

For the compound `COc1ccc(C(=O)NC(=S)Nc2nc3ccc(OC)cc3s2)cc1`, the Activity in data set [1] was 300 mg/kg; in data set [2], 300 mg/kg; in data set [4] it was 300 mg/kg; in data set [5] it was “Non-toxic”; in [6], 300 mg/kg; in data set [7], 16.8 s.

Turning to `COc1ccc2nc(NC(=S)NC(=O)c3ccccc3)sc2c1`, the Activity is 300 mg/kg in data set [1]; 100 mg/kg in data set [2]; 100 mg/kg in [4]; “Non-toxic” in data set [5]; 300 mg/kg in data set [6]; 19.8 s in data set [7].

As for `O=C(NC(=S)Nc1nc2ccc(F)cc2s1)c1ccc(Cl)cc1`, the Activity is 100 mg/kg in [2], 300 mg/kg in [4], “Non-toxic” in [5] and 24.6 s in [7].

`COc1ccc2nc(NC(=S)NC(=O)c3ccc(Cl)cc3)sc2c1`: the Activity in data set [1] is 300 mg/kg; in data set [2], 300 mg/kg; in data set [4] it was 300 mg/kg; in [5], “Non-toxic”; in data set [6], 300 mg/kg; in [7], 43 s.

Consider `Cc1ccc2nc(NC(=S)NC(=O)c3ccccc3Cl)sc2c1`, for which the Activity in data set [1] is 30 mg/kg; in [2], 30 mg/kg; in data set [3] it was “Not Active”; in data set [4] it was 30 mg/kg; in data set [5], “Non-toxic”; in data set [6], 30 mg/kg. Further, the figures for the Activity in [7], in data set [8] and in data set [9] were 40.4 s, “Not Active” and 1.71 g, respectively.

For `O=C(NC(=S)Nc1nc2ccc(F)cc2s1)c1ccccc1`, the Activity in data set [1] was 30 mg/kg; in [2] it was 30 mg/kg; in [3], “Not Active”; in [4], 30 mg/kg; in [5] it was “Non-toxic”; in [6] it was 100 mg/kg. Moreover, the Activity in data set [7] is 24 s; in [8], “Not Active”; in data set [9], 1.8 g.

With `O=C1NC(=O)C(c2ccccc2)(c2ccccc2)N1` [PHENYTOIN], the Activity is 30 mg/kg in [2]; “Not Active” in data set [3]; 30 mg/kg in data set [4]; “Non-toxic” in data set [5]; “Not Active” in data set [8].

On to `O=C(NC(=S)Nc1nc2ccc(F)cc2s1)c1ccccc1Cl`, for which the Activity in data set [1] was 100 mg/kg; in data set [2] it was 30 mg/kg; in [3], “Not Active”; in data set [4], 100 mg/kg; in data set [5], “Non-toxic”; in data set [6], 300 mg/kg. For the same compound, the Activity was 25 s in data set [7], “Not Active” in [8] and 1.83 g in data set [9].

With `COc1ccc(C(=O)NC(=S)Nc2nc3ccc(Cl)cc3s2)cc1`, the Activity in data set [1] was 30 mg/kg; in [2] it was 30 mg/kg; in [3], “Not Active”; in data set [4], 30 mg/kg; in [5], “Non-toxic”; in data set [6], 100 mg/kg. Besides, the Activity in [7] is reported as 34.2 s; in data set [8] it was “Not Active”; in data set [9], 1.79 g.

`O=C(NC(=S)Nc1nc2ccc(Br)cc2s1)c1ccc(Cl)cc1`: the Activity is 300 mg/kg in [1]; 100 mg/kg in data set [2]; 100 mg/kg in data set [4]; “Non-toxic” in data set [5]; 300 mg/kg in data set [6]; 38 s in data set [7].

In the case of `CNCCC(Oc1ccc(C(F)(F)F)cc1)c1ccccc1` (stereo not drawn) [FLUOXETINE], the Activity in [2] is 29.6 mg/kg; in data set [4] it was 14.2 mg/kg.

As for `COc1ccc(C(=O)NC(=S)Nc2nc3ccc(C)cc3s2)cc1`, the Activity was 300 mg/kg in data set [2], 300 mg/kg in [4], “Non-toxic” in [5] and 10.2 s in [7].

On to `O=C(NC(=S)Nc1nc2ccc(Cl)cc2s1)c1ccc(Cl)cc1`, for which the Activity in data set [1] is 100 mg/kg; in data set [2] it was 30 mg/kg; in data set [3], “Not Active”; in data set [4] it was 100 mg/kg; in data set [5], “Non-toxic”; in data set [6], 300 mg/kg. Further, the results for the Activity in data set [7], in data set [8] and in [9] were 20.2 s, “Not Active” and 1.9 g, respectively.

Regarding `O=C(NC(=S)Nc1nc2ccc([N+](=O)[O-])cc2s1)c1ccccc1`, the Activity was 300 mg/kg in data set [1]; 300 mg/kg in data set [2]; 300 mg/kg in data set [4]; “Non-toxic” in data set [5]; 300 mg/kg in data set [6]; 14.8 s in data set [7].

As for `Cc1ccc2nc(NC(=S)NC(=O)c3ccccc3)sc2c1`, the Activity is 300 mg/kg in data set [1]; 300 mg/kg in [2]; 300 mg/kg in data set [4]; “Non-toxic” in data set [5]; 300 mg/kg in data set [6]; 29 s in data set [7].

As to `NC(=O)N1c2ccccc2C=Cc2ccccc21` [CARBAMAZEPINE], the Activity was 100 mg/kg in [1]; 30 mg/kg in data set [2]; “Not Active” in data set [3]; 100 mg/kg in [4]; “Non-toxic” in [5]; 100 mg/kg in [6]. In [8], the Activity result is given as “Not Active”.

Turning to `O=C(NC(=S)Nc1nc2ccc(Cl)cc2s1)c1ccccc1Cl`, the Activity in data set [1] is 300 mg/kg; in data set [2], 300 mg/kg; in data set [4], 300 mg/kg; in data set [5], “Non-toxic”; in [6], 300 mg/kg; in data set [7], 32.6 s.

As for `O=C(NC(=S)Nc1nc2ccc(Cl)cc2s1)c1ccccc1`, the Activity in data set [1] was 100 mg/kg; in [2] it was 300 mg/kg; in data set [4], 300 mg/kg; in [5] it was “Non-toxic”; in data set [6], 300 mg/kg; in data set [7] it was 29 s.

Values taken from ChEMBL document CHEMBL1141656, “N-{[(6-substituted-1,3-benzothiazole-2-yl)amino]carbonothioyl}-2/4-substituted benzamides: synthesis and pharmacological evaluation” (Eur J Med Chem, 2008).
